Rows were chosen to be rich in hits. Some 1.3% of all compounds tested hit in one or more screens of this group.
CASP6 VEID inh – inhibitors of human caspase-6. purified caspase-6, Z-VEID-R110 cleavage fluorescence. inhibition, % at 12.5 µM. 350,000 compounds, 0.53% hits. AID 686996;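 active = mean inhibition across replicates at least about 35%, with every replicate also reaching that limit, limit read from the data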
Target sequence (P55212 24-179 limits assumed): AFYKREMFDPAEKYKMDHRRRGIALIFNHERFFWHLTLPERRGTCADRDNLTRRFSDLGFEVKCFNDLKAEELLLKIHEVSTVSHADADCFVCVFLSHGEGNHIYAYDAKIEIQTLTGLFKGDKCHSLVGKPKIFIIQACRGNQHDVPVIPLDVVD
Target sequence (P55212 194-293 limits assumed): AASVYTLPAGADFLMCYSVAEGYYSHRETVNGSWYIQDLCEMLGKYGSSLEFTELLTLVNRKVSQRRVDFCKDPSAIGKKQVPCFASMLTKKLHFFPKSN
Xi reactivation – activators of X-chromosome reactivation in mouse fibroblasts; XiGFP mouse fibroblasts, % GFP-positive cells imaging, 3 d; cells co-treated with 5-aza-dC sensitizer; scaled so ellipticine positive control = 100%; AID 743238; activation, % at 7.58 µM; 360,000 compounds, 0.055% hits;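 active = mean normalized replicate activation at least 10% and every replicate at or above 10%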
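Assay system: SV40-immortalized XiGFP fibroblast cells, line 68-5-11; buffer or medium: DMEM plus 5-aza-dC sensitizer; compound: one concentration, pinned; timing: compounds 3 days, fix/stain 15 min at room temperature; benchmarks: positive control ellipticine, 6 µM final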
S100A4 inh HTS – blocks human S100A4 binding to myosin IIA peptide | P26447 | S100A4/TAMRA-MyoIIA peptide fluorescence polarization | inhibition, % at 10.7 µM | 360,000 compounds, 0.14% hits;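 active = mean inhibition of at least 70% across replicates, with every replicate also reaching that level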
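Material: S100A4 monomer protein | Medium: HEPES pH 7.2 with CaCl2, KCl, NaCl, DTT, Triton | Reagent: Labelled myosin peptide probe, 5 nM | Doses: One dose per compound | Times: 5 min incubation before reading | Benchmarks: Neutral control DMSO, positive control TFP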
RAD54 inh – blocks human RAD54 Holliday junction branch migration | Q92698 | FAM/BHQ fluorescence | inhibition, % at 10.4 µM | 360,000 compounds, 0.14% hits;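 active = mean normalized replicate activity at least 40 and at least half of replicates scoring 40 or more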;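 note: inhibitors cause a drop in the FAM fluorescence signal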
RAD52 inh – RAD52 (human) annealing inhibition. P43351. recombinant RAD52 DNA annealing, FRET fluorescence. inhibition, % at 18.7 µM. 360,000 compounds, 0.46% hits. AID 651710;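 active = every replicate showing at least 50% inhibition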
Target sequence (P43351 whole entry, looked up): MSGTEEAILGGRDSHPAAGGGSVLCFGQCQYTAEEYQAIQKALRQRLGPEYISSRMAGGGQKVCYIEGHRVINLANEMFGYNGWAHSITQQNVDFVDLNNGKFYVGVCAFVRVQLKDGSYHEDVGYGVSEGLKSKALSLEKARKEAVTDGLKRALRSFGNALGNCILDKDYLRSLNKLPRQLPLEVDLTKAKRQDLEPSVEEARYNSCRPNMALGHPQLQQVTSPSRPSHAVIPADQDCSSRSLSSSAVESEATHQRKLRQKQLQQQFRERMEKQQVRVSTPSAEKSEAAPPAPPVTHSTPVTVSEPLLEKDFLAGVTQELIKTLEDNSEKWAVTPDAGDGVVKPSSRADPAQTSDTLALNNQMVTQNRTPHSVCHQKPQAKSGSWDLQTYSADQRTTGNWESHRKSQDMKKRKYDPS
MLL AF4-AF9 inh – blocks AF4 peptide binding to human AF9 | P42568 | AlphaScreen, biotin-AF4 peptide binding to FLAG-AF9 | inhibition, % at 10 µM | 350,000 compounds, 0.47% hits | AID 651704;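 active = every replicate reaching a set inhibition limit, whatever the replicate mean, cut at about 25% in these data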
Large screens that a line does not name were inactive.

C[C@@H]1CN([C@H](C)CO)C(=O)c2c(c3ccccc3n2C)-c2ccccc2CO[C@@H]1CN(C)C(=O)[C@H](Cc1ccccc1)N(C)C	RAD52 inh 51
O=C(O)c1ccc(NS(=O)(=O)c2ccc3c(c2)C2C=CCC2C(c2ccccc2F)N3)cc1 (stereo not given)	CASP6 VEID inh 46.5 (no result: RAD54 inh)
O=C(N[C@H]1CC[C@@H](CCNC(=O)C2CCC2)O[C@@H]1CO)c1ccccn1	none
O=[N+]([O-])c1cc2ccccc2c(O)c1O	CASP6 VEID inh 41
COc1ccc(C2CC(=O)Oc3c(C(CCN4CCOCC4)c4cc(OC)c(OC)c(OC)c4)c(OC)cc(OC)c32)cc1 (stereo not given)	none
COc1ccc(CNC(=S)Nc2ccc3nc(N4CCN(C)CC4)cc(C)c3c2)cc1	MLL AF4-AF9 inh 26
C#CCN1C(=O)S/C(=C\c2ccc(-c3ccc(C(=O)O)cc3C)o2)C1=O	CASP6 VEID inh 58
O=C(O)c1cccc(-n2cccc2/C=C2/SC(=O)N(CC(=O)N3CCCC3)C2=O)c1	CASP6 VEID inh 40
CN(C)CC#Cc1ccc([C@@H]2[C@H](CO)N3CCCCN(C(=O)Nc4cc(F)ccc4F)C[C@@H]23)cc1	RAD52 inh 51
C[C@@H]1CN([C@H](C)CO)S(=O)(=O)c2ccc(C3=CCCCC3)cc2O[C@@H]1CN(C)Cc1cncnc1	S100A4 inh HTS 107
COc1cccc(NS(=O)(=O)c2ccc3c(c2)NC(=O)C(C)C(=O)N3)c1 (stereo not given)	none
COc1cccc(N=Nc2ccc3ccccc3c2O)c1	S100A4 inh HTS 122
C[C@H]1CN([C@@H](C)CO)S(=O)(=O)c2ccc(C3=CCCCC3)cc2O[C@H]1CN(C)Cc1ccccc1	S100A4 inh HTS 100
CCCN1C(=O)C(NC(C)=O)c2ccccc21 (stereo not given)	none (no result: CASP6 VEID inh, Xi reactivation, S100A4 inh HTS, RAD52 inh, MLL AF4-AF9 inh)
COc1ccc(NC(=O)Nc2cccc3c2O[C@@H](CN(C)C(=O)Nc2ccc4c(c2)OCO4)[C@@H](C)CN([C@H](C)CO)C3=O)cc1	none
CCC(=O)N(C)C[C@H]1Oc2cc(-c3ccc(C#N)cc3)ccc2S(=O)(=O)N([C@@H](C)CO)C[C@@H]1C	none
Nc1nc2c(s1)CCCCCCCCCC2	none
Cc1cccn2c(=O)c3cc(C(=O)NCc4ccco4)c(=N)n(CCOCCO)c3nc12	RAD54 inh 73 (no result: CASP6 VEID inh, Xi reactivation, S100A4 inh HTS, RAD52 inh, MLL AF4-AF9 inh)
Oc1ccc(CN2CCN(c3ccccc3)CC2)c2cccnc12	none (no result: Xi reactivation, MLL AF4-AF9 inh)
CCCC#Cc1ccc2c(c1)O[C@@H](CN(C)C(=O)Nc1ccccc1F)[C@H](C)CN([C@@H](C)CO)S2(=O)=O	none
COc1ccc(C#Cc2ccc([C@@H]3[C@@H](CO)N4CCCCN(C(=O)Nc5ccc(F)cc5)C[C@@H]34)cc2)cc1	S100A4 inh HTS 102
Cc1ccc(C)n1-c1sc2c(c1C(=O)O)CCCC2	CASP6 VEID inh 51.9 (no result: RAD54 inh)
CN(C)CCCN1c2ccccc2Sc2ccc3ccccc3c21	MLL AF4-AF9 inh 30.5 (no result: RAD54 inh)
CC(=O)c1ccc2c(c1)C1C=CCC1C(C(=O)O)N2 (stereo not given)	none (no result: CASP6 VEID inh, RAD54 inh)
C[C@@H]1CN([C@H](C)CO)C(=O)c2cc(C#CCN(C)C)cnc2O[C@H]1CN(C)Cc1ccc(-c2ccccc2)cc1	MLL AF4-AF9 inh 27
CCc1ccc(-n2c(SCC(=O)NC3CCS(=O)(=O)C3)nc3ccccc3c2=O)cc1 (stereo not given)	CASP6 VEID inh 45
Cc1oc(-c2ccccc2Cl)nc1CSCC(=O)O	S100A4 inh HTS 186
O=[N+]([O-])c1ccc(NCCN2CCOCC2)c([N+](=O)[O-])c1	CASP6 VEID inh 42
O=C1Cc2ccccc2C(=O)N1Cc1cccc(Cl)c1	CASP6 VEID inh 68
C[C@@H]1CCCCO[C@H](CN(C)Cc2ccncc2)[C@H](C)CN([C@H](C)CO)C(=O)c2cc(NC(=O)c3ccncc3)ccc2O1	none
C[C@@H]1CN([C@@H](C)CO)C(=O)c2cc(NC(=O)Nc3ccccc3)ccc2O[C@@H]1CN(C)Cc1ccc2c(c1)OCO2	CASP6 VEID inh 54.3
O=[N+]([O-])c1cc(CN2CCN(c3cccc(C(F)(F)F)c3)CC2)c2cccnc2c1O	CASP6 VEID inh 69, MLL AF4-AF9 inh 36 (no result: RAD54 inh)
O=C(O)c1sc(C(=O)O)c(-c2ccccc2)c1-c1ccccc1	none (no result: RAD54 inh)
O=C(O)c1cc(-c2ccc(/C=C3/SC(=S)N(Cc4ccccc4)C3=O)o2)ccc1Cl	CASP6 VEID inh 51
COc1ccc(CN(C)C[C@H]2Oc3ccc(NC(=O)NC4CCCCC4)cc3CC(=O)N([C@H](C)CO)C[C@@H]2C)cc1	none (no result: CASP6 VEID inh, S100A4 inh HTS, RAD54 inh, RAD52 inh, MLL AF4-AF9 inh)
Cc1noc(C)c1NC(=O)N(C)C[C@@H]1Oc2ccc(NC(=O)Cn3cnnn3)cc2C(=O)N([C@@H](C)CO)C[C@@H]1C	none
CC(=O)N1CCc2c(sc(NC(=O)C3CCCCC3)c2C(N)=O)C1	CASP6 VEID inh 75
Cc1noc(C)c1S(=O)(=O)Nc1ccc2c(c1)C(=O)N([C@H](C)CO)C[C@H](C)[C@@H](CN(C)Cc1ccc(C(=O)Nc3ccccc3N)cc1)O2	none (no result: RAD54 inh)
CCN(C(=O)COC(=O)c1cccc2ccccc12)c1c(N)n(Cc2ccccc2)c(=O)[nH]c1=O	none
C[C@H](CO)N1C[C@H](C)[C@H](CN(C)Cc2ccc3c(c2)OCO3)OCCCC[C@H](C)Oc2ccc(NC(=O)Nc3ccccc3)cc2C1=O	RAD52 inh 56.3
CNC[C@H]1Oc2c(NC(=O)CCC(F)(F)F)cccc2C(=O)N([C@H](C)CO)C[C@@H]1C	none (no result: CASP6 VEID inh, S100A4 inh HTS, RAD54 inh, RAD52 inh, MLL AF4-AF9 inh)
CCC(=O)N1CCC2(CC1)CN(C(=O)c1ccccn1)[C@@H](CO)c1c2c2ccc(OC)cc2n1C	none (no result: CASP6 VEID inh, S100A4 inh HTS, RAD54 inh, RAD52 inh, MLL AF4-AF9 inh)
CN(C)CC(=O)N1[C@@H]2Cn3c(ccc(-c4cccnc4)c3=O)[C@H]1[C@@H](C(=O)NC1CCCC1)[C@@H]2CO	none (no result: RAD54 inh)
O=C(O)c1ccc2c(c1)C1C=CCC1C(c1cc3c(cc1Br)OCO3)N2 (stereo not given)	none (no result: RAD54 inh)
Cc1noc(C)c1NC(=O)N(C)C[C@H]1OCCCC[C@H](C)Oc2ccc(NC(=O)c3ccccc3)cc2C(=O)N([C@H](C)CO)C[C@@H]1C	none
Cc1ccc2nc(SCC(=O)N(CC(C)C)c3c(N)n(Cc4ccccc4)c(=O)[nH]c3=O)[nH]c2c1	MLL AF4-AF9 inh 27
C[C@@H]1CN([C@@H](C)CO)C(=O)c2cc(NC(=O)NC3CCCCC3)ccc2O[C@@H](C)CCCCO[C@@H]1CN(C)S(=O)(=O)c1cn(C)cn1	S100A4 inh HTS 136
C[C@H]1CN([C@@H](C)CO)C(=O)c2cc(C#CCc3ccccc3)cnc2O[C@H]1CN(C)CC1CC1	none (no result: CASP6 VEID inh, S100A4 inh HTS, RAD54 inh, RAD52 inh, MLL AF4-AF9 inh)
COc1ccc(-n2nc3c(c2NC(=O)c2ccccc2)CS(=O)(=O)C3)cc1	none
CN1CCN(/N=C/c2ccc(-c3ccc([N+](=O)[O-])cc3Cl)o2)CC1	MLL AF4-AF9 inh 36 (no result: RAD54 inh)
